The results in this text go back to ChEMBL document CHEMBL3763115, “Silibinin derivatives as anti-prostate cancer agents: Synthesis and cell-based evaluations” (Eur J Med Chem, 2016).

The term IC50 denotes the concentration that gives 50% inhibition.

Bounds are passed on as bounds.

Test [1] has as its system LNCaP. Put plainly: Antiproliferative activity against human LNCAP cells assessed as reduction in cell viability after 3 days by WST-1 cell proliferation assay. It counts as functional, cell-based. The settings on record: 72 h. The method, boiled down:
(§1)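 Cells from ATCC; PC-3 and LNCaP grown in RPMI-1640, DU145 in EMEM, each with 10% FBS and 1% penicillin/streptomycin, 37 °C, 5% CO2. 3,200 cells per well, treated at 5 concentrations for 3 days with 0.25% DMSO as vehicle control. WST-1 reagent added, 3 h at 37 °C, absorbance read at 430 nm. IC50 from linear fit of at least five doses, mean of at least triplicates.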

Test [2] is described as follows: Antiproliferative activity against human DU145 cells assessed as reduction in cell viability after 3 days by WST-1 cell proliferation assay. It counts as functional, cell-based. The settings on record: DU-145, 72 h. The method, boiled down:
as §1

A short description of test [3]: Potency index, ratio of silibinin IC50 to compound IC50 for antiproliferative activity against human PC3 cells. It counts as functional, PC-3. The method, boiled down: (§2)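 Ratio of silibinin IC50 to derivative IC50. Both come from the 3-day WST-1 assay run in parallel (5 doses, absorbance at 430 nm, IC50 from linear fit, at least triplicates).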
Test [4] can be described thus: Antiproliferative activity against human PC3 cells assessed as reduction in cell viability after 3 days by WST-1 cell proliferation assay. Conditions: PC-3, 72 h. In kind it is functional, cell-based. The method, boiled down:
as §1
Background: Tetrazolium assays rely on reduction of a dye to a coloured formazan, in cell work by metabolically active cells.

Test [5] has as its system LNCaP. Put plainly: Potency index, ratio of silibinin IC50 to compound IC50 for antiproliferative activity against human LNCAP cells. It counts as functional. The method, boiled down: as §2
Test [6] in a line: Potency index, ratio of silibinin IC50 to compound IC50 for antiproliferative activity against human DU145 cells. In kind it is functional, DU-145. The method, boiled down:
as §2

With `COc1cc(O)c2c(=O)c(O)c(-c3ccc4c(c3)OC(c3ccc(O)c(OC)c3)C(CO)O4)oc2c1` (stereo unspecified), the IC50 in test [1] was determined as 2.76 µM; in test [2] it was 7.92 µM; in test [4], 2.39 µM. In addition, the “Ratio IC50” value in test [3] is 30; in test [5] it was 16; in test [6], 12.
For `CCCCCCOc1cc(O)c2c(=O)c(O)c(-c3ccc4c(c3)OC(c3ccc(O)c(OC)c3)C(CO)O4)oc2c1` (stereo unspecified), the IC50 was 4.01 µM in test [1], 8.84 µM in test [2] and 6.94 µM in test [4]. In addition, the “Ratio IC50” value stood at 10 in test [3], 11 in test [5] and 11 in test [6].
With `CCCOc1cc(O)c2c(c1)O[C@H](c1ccc3c(c1)OC(c1ccc(O)c(OC)c1)C(CO)O3)[C@@H](O)C2=O` (stereo partly specified), the IC50 amounted to 4.66 µM in test [1], 30.3 µM in test [2] and 18.5 µM in test [4]. Further, the “Ratio IC50” value in test [3] is reported as 4; in test [5], 9; in test [6] it was 3.
For the compound `CCCCCCOc1cc(O)c2c(c1)O[C@H](c1ccc3c(c1)OC(c1ccc(O)c(OC)c1)C(CO)O3)[C@@H](O)C2=O` (stereo partly specified), the IC50 in test [1] worked out at 1.65 µM; in test [2], 11.3 µM; in test [4] it was 5.97 µM. Besides, the figures for the “Ratio IC50” value in test [3], in test [5] and in test [6] were 12, 26 and 8, respectively.
For `CCCCCOc1cc(O)c2c(c1)O[C@H](c1ccc3c(c1)OC(c1ccc(O)c(OC)c1)C(CO)O3)[C@@H](O)C2=O` (stereo partly specified), the IC50 stood at 1.78 µM in test [1], 8.93 µM in test [2] and 6.17 µM in test [4]. In addition, the “Ratio IC50” value in test [3] was 12; in test [5], 24; in test [6] it was 10.
As to `CCCOc1cc(O)c2c(=O)c(OCCC)c(-c3ccc4c(c3)OC(c3ccc(O)c(OC)c3)C(CO)O4)oc2c1` (stereo unspecified), the values for the IC50 in test [1], in test [2] and in test [4] were 11 µM, 20.6 µM and 17.4 µM, respectively. In addition, the “Ratio IC50” value in test [3] is on record as 5; in test [5], 4; in test [6] it was 5.
Regarding `COc1cc(O)c2c(c1)O[C@H](c1ccc3c(c1)OC(c1ccc(O)c(OC)c1)C(CO)O3)[C@@H](O)C2=O` (stereo partly specified), the IC50 was 0.44 µM in test [1], 25.1 µM in test [2] and 12.4 µM in test [4]. Moreover, the “Ratio IC50” value is reported as 6 in test [3], 98 in test [5] and 4 in test [6].
With `COc1cc(C2Oc3cc(-c4oc5cc(OCc6ccccc6)cc(O)c5c(=O)c4OCc4ccccc4)ccc3OC2CO)ccc1O` (stereo unspecified), the IC50 in test [1], in test [2] and in test [4] was > 100 µM each time. In addition, the “Ratio IC50” value in test [3], in test [5] and in test [6] was <1 each time.
For the compound `CCOc1cc(O)c2c(c1)O[C@H](c1ccc3c(c1)OC(c1ccc(O)c(OC)c1)C(CO)O3)[C@@H](O)C2=O` (stereo partly specified), the IC50 in test [1] came to 0.35 µM; in test [2], 27.7 µM; in test [4], 16.1 µM. For the same compound, the “Ratio IC50” value in test [3] was determined as 5; in test [5], 123; in test [6] it was 3.
Turning to `CCOc1cc(O)c2c(=O)c(OCC)c(-c3ccc4c(c3)OC(c3ccc(O)c(OC)c3)C(CO)O4)oc2c1` (stereo unspecified), the results for the IC50 in test [1], in test [2] and in test [4] were 5.57 µM, 10.4 µM and 8.5 µM, respectively. The “Ratio IC50” value in test [3] was determined as 9; in test [5] it was 8; in test [6], 9.
`CCCCCOc1cc(O)c2c(=O)c(OCCCCC)c(-c3ccc4c(c3)OC(c3ccc(O)c(OC)c3)C(CO)O4)oc2c1` (stereo unspecified): the IC50 is 28.7 µM in test [1], 28.7 µM in test [2] and 52.1 µM in test [4]. Also, the figures for the “Ratio IC50” value in test [3], in test [5] and in test [6] were 1, 1 and 3, respectively.
As to `COc1cc(C2Oc3cc([C@H]4Oc5cc(OCc6ccccc6)cc(O)c5C(=O)[C@@H]4O)ccc3OC2CO)ccc1O` (stereo partly specified), the IC50 in test [1] stood at 2.04 µM; in test [2] it was 8.77 µM; in test [4] it was 5.29 µM. In addition, the “Ratio IC50” value worked out at 14 in test [3], 21 in test [5] and 11 in test [6].
Regarding `CCCCOc1cc(O)c2c(=O)c(OCCCC)c(-c3ccc4c(c3)OC(c3ccc(O)c(OC)c3)C(CO)O4)oc2c1` (stereo unspecified), the half-inhibitory concentration (IC50) in test [1] amounted to 46.6 µM; in test [2], 36.5 µM; in test [4], 45.8 µM. Further, the “Ratio IC50” value in test [3] is on record as 2; in test [5], 1; in test [6], 3.
In the case of `CCCCCCCOc1cc(O)c2c(c1)O[C@H](c1ccc3c(c1)OC(c1ccc(O)c(OC)c1)C(CO)O3)[C@@H](O)C2=O` (stereo partly specified), the IC50 was 4.57 µM in test [1], 17.4 µM in test [2] and 10.9 µM in test [4]. Also, the “Ratio IC50” value is 7 in test [3], 9 in test [5] and 5 in test [6].
Consider `COc1cc(C2Oc3cc(-c4oc5cc(OCc6ccccc6)cc(O)c5c(=O)c4O)ccc3OC2CO)ccc1O` (stereo unspecified), for which the IC50 is 3.71 µM in test [1], 8.97 µM in test [2] and 7.98 µM in test [4]. Further, the figures for the “Ratio IC50” value in test [3], in test [5] and in test [6] were 9, 12 and 10, respectively.
For `CCCCCCCOc1cc(O)c2c(=O)c(O)c(-c3ccc4c(c3)OC(c3ccc(O)c(OC)c3)C(CO)O4)oc2c1` (stereo unspecified), the IC50 in test [1] came to 4.81 µM; in test [2], 7.49 µM; in test [4], 7.09 µM. The figures for the “Ratio IC50” value in test [3], in test [5] and in test [6] were 10, 9 and 12, respectively.
Regarding `CCCCCCCOc1cc(O)c2c(=O)c(OCCCCCCC)c(-c3ccc4c(c3)OC(c3ccc(O)c(OC)c3)C(CO)O4)oc2c1` (stereo unspecified), the IC50 in test [1], in test [2] and in test [4] was > 100 µM throughout. In addition, the “Ratio IC50” value in test [3], in test [5] and in test [6] was <1 in each case.
`COc1cc(C2Oc3cc([C@H]4Oc5cc(O)cc(O)c5C(=O)[C@@H]4O)ccc3OC2CO)ccc1O` (stereo partly specified) [SILIBININ]: the half-maximal inhibitory concentration (IC50) in test [1] stood at 43 µM; in test [2], 93.3 µM; in test [4] it was 72.7 µM.
As for `CCCOc1cc(O)c2c(=O)c(O)c(-c3ccc4c(c3)OC(c3ccc(O)c(OC)c3)C(CO)O4)oc2c1` (stereo unspecified), the figures for the IC50 in test [1], in test [2] and in test [4] were 4.41 µM, 5.36 µM and 4.69 µM, respectively. Also, the “Ratio IC50” value in test [3] is listed as 15; in test [5], 10; in test [6], 17.
Take `CCCCOc1cc(O)c2c(=O)c(O)c(-c3ccc4c(c3)OC(c3ccc(O)c(OC)c3)C(CO)O4)oc2c1` (stereo unspecified): the IC50 in test [1] was found to be 3.19 µM; in test [2], 5.81 µM; in test [4], 4.55 µM. The “Ratio IC50” value was found to be 16 in test [3], 13 in test [5] and 16 in test [6].
On to `COc1cc(O)c2c(=O)c(OC)c(-c3ccc4c(c3)OC(c3ccc(O)c(OC)c3)C(CO)O4)oc2c1` (stereo unspecified), for which the IC50 was 6.88 µM in test [1], 22.2 µM in test [2] and 15.3 µM in test [4]. The “Ratio IC50” value in test [3] is given as 5; in test [5] it was 6; in test [6] it was 4.
Regarding `CCCCOc1cc(O)c2c(c1)O[C@H](c1ccc3c(c1)OC(c1ccc(O)c(OC)c1)C(CO)O3)[C@@H](O)C2=O` (stereo partly specified), the IC50 in test [1] came out at 2.51 µM; in test [2], 12 µM; in test [4], 5.38 µM. Further, the “Ratio IC50” value in test [3] is given as 14; in test [5], 17; in test [6], 8.
Turning to `CCCCCOc1cc(O)c2c(=O)c(O)c(-c3ccc4c(c3)OC(c3ccc(O)c(OC)c3)C(CO)O4)oc2c1` (stereo unspecified), the half-maximal inhibitory concentration (IC50) in test [1] was found to be 4.62 µM; in test [2], 6.92 µM; in test [4], 6.05 µM. In addition, the “Ratio IC50” value in test [3] was found to be 12; in test [5], 9; in test [6], 14.
As to `CCCCCCOc1cc(O)c2c(=O)c(OCCCCCC)c(-c3ccc4c(c3)OC(c3ccc(O)c(OC)c3)C(CO)O4)oc2c1` (stereo unspecified), the IC50 in test [1], in test [2] and in test [4] was > 100 µM in each case. The “Ratio IC50” value in test [3], in test [5] and in test [6] was <1 each time.
